Legend:
Other HDACS = assay: fluorogenic assay against recombinant HDAC proteins, other HDACs; format: biochemical, human; conditions: read-out: IC50 Other HDACS
Summary of the method: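 Recombinant human HDACs screened with commercial fluorogenic enzyme assay kits, following the manufacturer protocol, at 9 dilutions of test compound. Fluorescence read on a microplate reader. IC50 from nonlinear curve fit of % HDAC activity inhibition vs compound concentration.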

Class I/IIb HDACs [1] = assay: class-distinguishing fluorogenic substrates whole-cell assay, class I/IIb, L3.6; format: cell-based; conditions: read-out: IC50 Class I/IIb HDACs, L3.6 cells
Summary of the method: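 Whole cells incubated with 200 µM Boc-Lys-Ac (class-I/IIb selective substrate) in RPMI without phenol red plus 0.1% FBS, 3 h at 37 °C. Test compound given as an 11-point curve at 5% final DMSO; 5 µM trichostatin A served as positive control and DMSO alone as negative control. Trypsin developer (2.5 mg/mL, with tween 80) added for 1 h to lyse cells and release fluorophore. Read at ex 360 / em 460 nm; IC50 by nonlinear fit.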

HDAC9 = conditions: in words; ref [19],[20]; cited from earlier work
HDAC5 = conditions: read-out: IC50 HDAC5 non-cell-based inhibition; ref [19],[20]; cited from earlier work
HDAC4 = conditions: read-out: IC50 HDAC4 non-cell-based inhibition; ref [19],[20]; cited from earlier work
[2] = test system: indigenous class-IIa HDACs; conditions: read-out: IC50 binding to indigenous class-IIa HDACs; THP-1 cells; ref [19]; cited from earlier work
Class IIa HDACs = assay: class-distinguishing fluorogenic substrates whole-cell assay, class IIa, HT-29; format: cell-based; conditions: read-out: IC50 Class-IIa, HT-29 cells, Boc-Lys-TFA substrate
Class I/IIb HDACs [3] = assay: class-distinguishing fluorogenic substrates whole-cell assay, class I/IIb, HT-29; format: cell-based; conditions: read-out: IC50 Class-I/IIb, HT-29 cells, Boc-Lys-Ac substrate

Compound | IC50 (Other HDACS) | IC50 (Class I/IIb HDACs [1]) | IC50 HDAC9 non-cell-based inhibition (HDAC9) | IC50 (HDAC5) | IC50 (HDAC4) | IC50 [2] | IC50 (Class IIa HDACs) | IC50 (Class I/IIb HDACs [3])
CC(C)(CNC(=O)c1cccc(-c2noc(C(F)(F)F)n2)c1)c1coc(-c2ccccc2)n1 [TMP195] | > 5000 nM | > 5000 nM | low nM range | > 100 nM | > 100 nM | 300 nM | – | –
N-(3-(benzylamino)-2,2-dimethyl-3-oxopropyl)-4-(5-(trifluoromethyl)-1,2,4-oxadiazol-3-yl)benzamide [Compound 10] | – | – | – | – | – | – | 933 ± 260 nM | > 15000 nM

From article PMC8919062 (European journal of medicinal chemistry, 2021)
